Assay type in all cases: functional
The species named for test [1] is Rattus norvegicus. The test can be described thus: Ability to induce [3H]5-HT release from prelabeled rat whole brain synaptosome preparations at 10e-6 M concentration. The procedure, abridged:
(§1)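 Rat whole brain homogenised in ice-cold 0.32 M sucrose. Synaptosomes were isolated on a 1.2/0.8 M sucrose step gradient, preincubated 5 min at 37 °C in oxygenated Krebs-Henseleit, then loaded 5 min with [3H]5-HT (10^-7 M). Filter-retained synaptosomes were washed and superfused at 0.5 mL/min. 1-min fractions were counted for 5 min before and 10 min after drug addition. Efflux rate constant K taken from semilog plots; means of 3-4 experiments.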

Test [2] is filed under the species Rattus norvegicus. Briefly: Ability to induce [3H]5-HT release from prelabeled rat whole brain synaptosome preparations at 10e-7 M concentration. The procedure, abridged: as §1
The species named for test [3] is Rattus norvegicus. Briefly: Ability to induce [3H]-5-HT release from prelabeled rat whole brain synaptosome preparations at 10e-5 M concentration. Put shortly:
as §1

For test [4], the species on record is Rattus norvegicus. The test can be described thus: Ability to induce [3H]5-HT release from prelabeled rat whole brain synaptosome preparations and the K value was determined. Put shortly: as §1
The species entered for test [5] is Rattus norvegicus. The test can be described thus: Ability to induce [3H]-5-HT release from prelabeled rat whole brain synaptosome preparations and the activity was determined as percent of total released.
The species entered for test [6] is Rattus norvegicus. Briefly: Ability to induce [3H]5-HT release from prelabeled rat whole brain synaptosome preparations; Relative rate of release to that of control was determined. The procedure, abridged: as §1
The species named for test [7] is Rattus norvegicus. The test can be described thus: Ability to induce [3H]5-HT release from prelabeled rat whole brain synaptosome preparations and the K value was determined at 10e-5 M. Put shortly:
as §1

Consider `COc1ccc(C[C@@H](C)N)cc1`, for which the values for the K in the test listed under Rattus norvegicus [1], in the test filed under Rattus norvegicus [2] and in the test listed under Rattus norvegicus [3] were 2.28e+06 min⁻¹, 1.39e+06 min⁻¹ and 3.07e+06 min⁻¹, respectively.

Take `C[C@H](N)Cc1ccc2c(c1)OCO2`: the results for the K in the test listed under Rattus norvegicus [1], in the test listed under Rattus norvegicus [2] and in the test listed under Rattus norvegicus [3] were 2.42e+06 min⁻¹, 1.78e+06 min⁻¹ and 3.07e+06 min⁻¹, respectively.

In the test filed under Rattus norvegicus [4], `CC(C)(N)Cc1ccc2c(c1)OCO2` registered a K of 175 min⁻¹. In addition, in the test listed under Rattus norvegicus [5], the Total release is 45.2%. This compound came in with a Relative rate in the test listed under Rattus norvegicus [6] of 1.09.

Take `COc1ccc(CC(C)N)cc1` (single isomer, unassigned): the K is 280 10e4min-1 in the test filed under Rattus norvegicus [4], 2.55e+06 min⁻¹ in the test listed under Rattus norvegicus [1], 2.3e+06 min⁻¹ in the test listed under Rattus norvegicus [7] and 1.34e+06 min⁻¹ in the test listed under Rattus norvegicus [2]. In addition, the Total release in the test filed under Rattus norvegicus [5] was found to be 57.8%. Further, in the test filed under Rattus norvegicus [6], the Relative rate was 1.76.

Turning to `C[C@@H](N)Cc1ccc2c(c1)OCO2`, the K in the test listed under Rattus norvegicus [1] was determined as 2.02e+06 min⁻¹; in the test listed under Rattus norvegicus [2], 2.14e+06 min⁻¹; in the test filed under Rattus norvegicus [3], 3.21e+06 min⁻¹.

With `CN[C@H](C)Cc1ccc2c(c1)OCO2`, the K in the test listed under Rattus norvegicus [1] turned out to be 1.73e+06 min⁻¹; in the test filed under Rattus norvegicus [2], 1.49e+06 min⁻¹; in the test listed under Rattus norvegicus [3], 2.74e+06 min⁻¹.

The compound `CNC(C)(C)Cc1ccc2c(c1)OCO2` showed a K in the test filed under Rattus norvegicus [4] of 169 min⁻¹. Further, the Total release in the test filed under Rattus norvegicus [5] was found to be 44.3%. The same compound showed a Relative rate in the test filed under Rattus norvegicus [6] of 1.06.

On to `COc1ccc(CC(C)(C)N)cc1`, for which, in the test listed under Rattus norvegicus [5], the Total release came to 45%. Further, in the test listed under Rattus norvegicus [6], the Relative rate was 1.06.

For `CN[C@@H](C)Cc1ccc2c(c1)OCO2`, the K in the test listed under Rattus norvegicus [1] amounted to 2.84e+06 min⁻¹; in the test filed under Rattus norvegicus [2], 1.68e+06 min⁻¹; in the test listed under Rattus norvegicus [3], 2.62e+06 min⁻¹.

These data come from ChEMBL document CHEMBL1122159, “Effects of certain hallucinogenic amphetamine analogues on the release of [3H]serotonin from rat brain synaptosomes” (J Med Chem, 1982).
